The results in this text go back to ChEMBL document CHEMBL1240382, “Elucidation of the pharmacokinetic/pharmacodynamic determinant of colistin activity against Pseudomonas aeruginosa in murine thigh and lung infection models” (Antimicrob Agents Chemother, 2010).

Common to all, as to type: ADME, organism-based
Holding throughout (conditions): in vivo

Data set [1] has as its system Mus musculus. Put plainly: Cmax in Pseudomonas aeruginosa infected neutropenic Swiss mouse at 5 mg/kg, sc. More on the design: dose 5 mg/kg, route subcutaneous. In short, it runs like this: (§1)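 Single s.c. colistin (sulfate) dose (5, 10, 20 or 40 mg/kg) in neutropenic thigh-infected mice; central-vein blood at 6–8 times over 10 h, 4 mice per time; plasma colistin by HPLC (0.10–4.00 mg/liter calibration). Unbound levels from concentration-dependent fu (equilibrium dialysis, pH 7.4 phosphate buffer, 21 h, 37°C); parameters by noncompartmental analysis.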

The test system of data set [2] is Mus musculus. The data set can be described thus: Cmax in Pseudomonas aeruginosa infected neutropenic Swiss mouse at 10 mg/kg, sc. More on the design: dose 10 mg/kg, route subcutaneous. The gist of the method: as §1
The subject of data set [3] is Mus musculus. Put plainly: Cmax in Pseudomonas aeruginosa infected neutropenic Swiss mouse at 20 mg/kg, sc. More on the design: dose 20 mg/kg, route subcutaneous. The gist of the method: as §1
Data set [4] relates to Mus musculus. Put plainly: Cmax in Pseudomonas aeruginosa infected neutropenic Swiss mouse at 40 mg/kg, sc. More on the design: dose 40 mg/kg, route subcutaneous. In short, it runs like this:
as §1

Data set [5] has as its system Mus musculus. The data set can be described thus: Tmax in Pseudomonas aeruginosa infected neutropenic Swiss mouse at 5 mg/kg, sc. More on the design: dose 5 mg/kg, route subcutaneous. The gist of the method:
as §1

In data set [6] the test system is Mus musculus. The data set can be described thus: Tmax in Pseudomonas aeruginosa infected neutropenic Swiss mouse at 10 mg/kg, sc. More on the design: dose 10 mg/kg, route subcutaneous. The gist of the method:
as §1

Data set [7] relates to Mus musculus. The data set can be described thus: Tmax in Pseudomonas aeruginosa infected neutropenic Swiss mouse at 20 mg/kg, sc. More on the design: dose 20 mg/kg, route subcutaneous. In short, it runs like this:
as §1

Data set [8] relates to Mus musculus. The data set can be described thus: Tmax in Pseudomonas aeruginosa infected neutropenic Swiss mouse at 40 mg/kg, sc. More on the design: dose 40 mg/kg, route subcutaneous. The gist of the method:
as §1

In data set [9] the test system is Mus musculus. The data set can be described thus: Apparent volume of distribution to bioavailability in Pseudomonas aeruginosa infected neutropenic Swiss mouse at 5 mg/kg, sc. In short, it runs like this: as §1
The test system of data set [10] is Mus musculus. Put plainly: Apparent volume of distribution to bioavailability in Pseudomonas aeruginosa infected neutropenic Swiss mouse at 10 mg/kg, sc. In short, it runs like this:
as §1

Data set [11] concerns Mus musculus. The data set can be described thus: Apparent volume of distribution to bioavailability in Pseudomonas aeruginosa infected neutropenic Swiss mouse at 20 mg/kg, sc. The gist of the method:
as §1

The test system of data set [12] is Mus musculus. The data set can be described thus: Apparent volume of distribution to bioavailability in Pseudomonas aeruginosa infected neutropenic Swiss mouse at 40 mg/kg, sc. In short, it runs like this: as §1
Data set [13] relates to Mus musculus. Put plainly: Half life in Pseudomonas aeruginosa infected neutropenic Swiss mouse at 5 mg/kg, sc. More on the design: dose 5 mg/kg, route subcutaneous. In short, it runs like this:
as §1

Data set [14] has as its system Mus musculus. Put plainly: Half life in Pseudomonas aeruginosa infected neutropenic Swiss mouse at 10 mg/kg, sc. More on the design: dose 10 mg/kg, route subcutaneous. The gist of the method:
as §1

Data set [15] concerns Mus musculus. The data set can be described thus: Half life in Pseudomonas aeruginosa infected neutropenic Swiss mouse at 20 mg/kg, sc. More on the design: dose 20 mg/kg, route subcutaneous. The gist of the method:
as §1

Data set [16] relates to Mus musculus. The data set can be described thus: Half life in Pseudomonas aeruginosa infected neutropenic Swiss mouse at 40 mg/kg, sc. More on the design: dose 40 mg/kg, route subcutaneous. The gist of the method:
as §1

The Cmax is the maximum level reached in the sampled fluid or tissue. One may read the Tmax as the time from dosing to the highest level.

With COLISTIMETHATE SODIUM, the Cmax was determined as 310 ng/mL in data set [1], 1440 ng/mL in data set [2], 3290 ng/mL in [3] and 8890 ng/mL in [4]. Besides, the time to peak (Tmax) was 1 h in data set [5], 0.5 h in data set [6], 2 h in [7] and 2 h in [8]. Further, the Vc/F in [9] is 10.1 L/kg; in data set [10], 4.63 L/kg; in data set [11], 4.88 L/kg; in data set [12], 3.27 L/kg. In addition, the t1/2 is 0.298 h in [13], 1.14 h in data set [14], 1.34 h in [15] and 1.39 h in data set [16].
